We go through 6 molecules from ChEMBL document CHEMBL4330179, “De Novo Discovery of Nonstandard Macrocyclic Peptides as Noncompetitive Inhibitors of the Zika Virus NS2B-NS3 Protease” (ACS Med Chem Lett, 2019).

SMILES strings stand for the structures. Active and inactive are the calls of the source. Positions of bridges follow the written chain, without caps; N, C: chain ends. Non-standard residues stand in square brackets, D forms with d. Residues, ends and D or L forms follow the SMILES beside them. NMeY = CN[C@@H](Cc1ccc(O)cc1)C(=O)O; NMeF = CN[C@@H](Cc1ccccc1)C(=O)O; NMeS = CN[C@@H](CO)C(=O)O; Sar = CNCC(=O)O

The Ki is the equilibrium dissociation constant of an inhibitor or competing ligand from its target. For orientation: IC50 means the concentration that inhibits the measured activity by half. The term Kd denotes the constant that tells how readily two partners part at equilibrium. A higher Kd goes with weaker binding.

In data set [1] the target is T1, Nonstructural protein 3 (Zika virus, UniProt A0A024AXB9). The experiment in a line: Non-competitive inhibition of C-terminal His6-tagged linked Zika virus NS2B-NS3 protease domain expressed in Escherichia coli Bl21(DE3) using Bz-Nle-Lys-Lys-Arg-AMC as substrate after 30 mins by Cornish-Bowden plot analysis. In short, it runs like this:
(§1)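 Fluorogenic substrate Bz-Nle-Lys-Lys-Arg-AMC against linked gZiPro, run at four substrate concentrations across a range of inhibitor concentrations. Ki comes from nonlinear least-squares fits to a noncompetitive inhibition model, and the mode is checked on Cornish–Bowden plots.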

In data set [2] the target is T1, Nonstructural protein 3. Nature of the data set: Inhibition of C-terminal His6-tagged linked Zika virus NS2B-NS3 protease domain expressed in Escherichia coli Bl21(DE3) using Bz-Nle-Lys-Lys-Arg-AMC as substrate after 30 mins by fluorophotometric method. In short, it runs like this:
as §1

In data set [3] the target is T2, Nonstructural protein 3 (Zika virus) (UniProt A0A024AXB9). Nature of the data set: Competitive inhibition of C-terminal His6-tagged linked Zika virus NS2B-NS3 protease domain expressed in Escherichia coli Bl21(DE3) using Bz-Nle-Lys-Lys-Arg-AMC as substrate after 30 mins by Cornish-Bowden plot analysis.
Data set [4] deals with Genome polyprotein (dengue virus type 2, UniProt P29990). The experiment in a line: Inhibition of C-terminal His6-tagged linked Dengue virus serotype 2 NS2B-NS3 protease domain expressed in Escherichia coli Bl21(DE3) preincubated for 15 mins followed by Abz-Nle-Lys-Arg-Arg-Ser-3-(NO2)Tyr substrate addition and measured for 15 mins by fluorescence method. A digest of the protocol: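 DENV-2 NS2B-NS3 protease used at 100 nM against the FRET substrate Abz-Nle-Lys-Arg-Arg-Ser-3-(NO2)Tyr. IC50 values were calculated for a substrate concentration of 50 μM.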

In data set [5] the target is Genome polyprotein (West Nile virus, UniProt P06935). The experiment in a line: Inhibition of C-terminal His6-tagged linked West Nile virus NS2B-NS3 protease domain expressed in Escherichia coli Bl21(DE3) preincubated for 15 mins followed by AbzGly-Leu-Lys-Arg-Gly-Gly-3-(NO2)Tyr substrate addition and measured for 15 mins by fluorescence method. A digest of the protocol:
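West Nile virus NS2B-NS3 protease at 150 nM with internally quenched substrate Abz-Gly-Leu-Lys-Arg-Gly-Gly-3-(NO2)Tyr. IC50 is calculated for 50 μM substrate.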

The target in data set [6] is T1, Nonstructural protein 3. Nature of the data set: Binding affinity to C-terminal His6-tagged linked Zika virus NS2B-NS3 protease domain by SPR analysis. A digest of the protocol:
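Dissociation constants measured by surface plasmon resonance, with the linked Zika NS2B-NS3 protease (gZiPro) immobilized on the chip.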
For orientation: Surface plasmon resonance follows binding to a sensor surface in real time, without labels.

Data set [7] has as its target T1, Nonstructural protein 3. Nature of the data set: Inhibition of C-terminal His6-tagged unlinked Zika virus NS2B-NS3 protease domain expressed in Escherichia coli Bl21(DE3) using Bz-Nle-Lys-Lys-Arg-AMC as substrate after 30 mins by fluorophotometric method. In short, it runs like this:
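Unlinked Zika NS2B-NS3 protease at 0.5 nM with Bz-Nle-Lys-Lys-Arg-AMC substrate.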

Data set [8] can be described thus: Selectivity index, ratio of IC50 for C-terminal His6-tagged linked Dengue virus serotype 2 NS2B-NS3 protease domain expressed in Escherichia coli Bl21(DE3) to Ki for non-competitive inhibition of C-terminal His6-tagged linked Zika virus NS2B-NS3 protease domain expressed in Escherichia coli Bl21(DE3).
Data set [9] in a line: Selectivity index, ratio of IC50 for C-terminal His6-tagged linked West Nile virus NS2B-NS3 protease domain expressed in Escherichia coli Bl21(DE3) to Ki for non-competitive inhibition of C-terminal His6-tagged linked Zika virus NS2B-NS3 protease domain expressed in Escherichia coli Bl21(DE3).
Another data set concerns the target Trypsin (Homo sapiens) (UniProt P07477+P07478+P35030). Nature of the data set: Inhibition of trypsin (unknown origin) at 25 uM using Boc-Val-Pro-Arg-AMC as substrate preincubated for 15 mins followed by substrate addition and measured for 10 mins by fluorescence assay. Type of data set: protein assay. In short, it runs like this: (§2)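 Serine protease counter-screens (thrombin, trypsin), tested up to a highest concentration of 25 or 50 μM.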

Another data set concerns Huh-7. The experiment in a line: Cytotoxicity against human HuH7 cells assessed as reduction in cell viability up to 12.5 uM after 24 to 48 hrs by CellTiter-Blue assay. It is filed as cell-based. A digest of the protocol:
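Huh-7 cells exposed to compounds for 24 h and 48 h. Metabolic activity is read as % reduction relative to nontreated cells, with 80% viability used as the cutoff.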

In data set [10] the target is Prothrombin (Homo sapiens) (UniProt P00734). The experiment in a line: Inhibition of thrombin (unknown origin) at 25 uM using Boc-Val-Pro-Arg-AMC as substrate preincubated for 15 mins followed by substrate addition and measured for 10 mins by fluorescence assay. In short, it runs like this: as §2
Data set [11] deals with T2, Nonstructural protein 3 (Zika virus). Nature of the data set: Inhibition of C-terminal His6-tagged unlinked Zika virus NS2B-NS3 protease domain expressed in Escherichia coli Bl21(DE3) at 200 to 400 nM using Bz-Nle-Lys-Lys-Arg-AMC as substrate after 30 mins in presence of cn-716 by fluorophotometric method.

Sequence of Genome polyprotein (West Nile virus, UniProt P06935) (P06935 1371-1501 limits assumed): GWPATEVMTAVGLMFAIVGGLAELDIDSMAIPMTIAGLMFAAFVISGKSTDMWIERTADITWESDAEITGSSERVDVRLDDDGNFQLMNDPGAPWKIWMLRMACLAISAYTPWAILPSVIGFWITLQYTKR
Sequence of Genome polyprotein (West Nile virus, UniProt P06935) (P06935 1502-2120 limits assumed): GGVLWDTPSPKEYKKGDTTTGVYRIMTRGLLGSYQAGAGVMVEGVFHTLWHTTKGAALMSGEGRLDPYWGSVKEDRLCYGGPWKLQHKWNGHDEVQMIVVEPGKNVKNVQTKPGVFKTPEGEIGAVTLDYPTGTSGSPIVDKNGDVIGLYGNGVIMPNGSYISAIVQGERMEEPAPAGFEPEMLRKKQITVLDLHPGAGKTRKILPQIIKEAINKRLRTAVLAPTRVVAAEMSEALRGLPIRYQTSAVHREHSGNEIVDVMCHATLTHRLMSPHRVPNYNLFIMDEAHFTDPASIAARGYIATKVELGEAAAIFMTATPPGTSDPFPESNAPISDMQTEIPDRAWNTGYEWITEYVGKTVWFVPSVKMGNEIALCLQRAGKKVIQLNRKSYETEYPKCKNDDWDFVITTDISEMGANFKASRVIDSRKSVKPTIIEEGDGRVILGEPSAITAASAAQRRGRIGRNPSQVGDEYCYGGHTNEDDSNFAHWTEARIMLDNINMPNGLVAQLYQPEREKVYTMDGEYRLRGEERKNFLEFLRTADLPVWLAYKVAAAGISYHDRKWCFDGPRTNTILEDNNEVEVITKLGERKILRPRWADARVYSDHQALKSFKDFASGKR
T2 sequence (A0A024AXB9 as listed by the source): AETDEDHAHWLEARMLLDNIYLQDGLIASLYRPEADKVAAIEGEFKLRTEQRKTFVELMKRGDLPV
T1 sequence (A0A024AXB9 whole entry, the tested form may be a part): as the sequence (A0A024AXB9 as listed by the source) above
Sequence of Genome polyprotein (dengue virus type 2, UniProt P29990) (P29990 1346-1475 limits assumed): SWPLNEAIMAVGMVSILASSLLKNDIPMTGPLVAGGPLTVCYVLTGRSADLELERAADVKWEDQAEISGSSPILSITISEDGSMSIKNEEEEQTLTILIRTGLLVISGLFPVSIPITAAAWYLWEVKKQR
Sequence of Genome polyprotein (dengue virus type 2, UniProt P29990) (P29990 1476-2093 limits assumed): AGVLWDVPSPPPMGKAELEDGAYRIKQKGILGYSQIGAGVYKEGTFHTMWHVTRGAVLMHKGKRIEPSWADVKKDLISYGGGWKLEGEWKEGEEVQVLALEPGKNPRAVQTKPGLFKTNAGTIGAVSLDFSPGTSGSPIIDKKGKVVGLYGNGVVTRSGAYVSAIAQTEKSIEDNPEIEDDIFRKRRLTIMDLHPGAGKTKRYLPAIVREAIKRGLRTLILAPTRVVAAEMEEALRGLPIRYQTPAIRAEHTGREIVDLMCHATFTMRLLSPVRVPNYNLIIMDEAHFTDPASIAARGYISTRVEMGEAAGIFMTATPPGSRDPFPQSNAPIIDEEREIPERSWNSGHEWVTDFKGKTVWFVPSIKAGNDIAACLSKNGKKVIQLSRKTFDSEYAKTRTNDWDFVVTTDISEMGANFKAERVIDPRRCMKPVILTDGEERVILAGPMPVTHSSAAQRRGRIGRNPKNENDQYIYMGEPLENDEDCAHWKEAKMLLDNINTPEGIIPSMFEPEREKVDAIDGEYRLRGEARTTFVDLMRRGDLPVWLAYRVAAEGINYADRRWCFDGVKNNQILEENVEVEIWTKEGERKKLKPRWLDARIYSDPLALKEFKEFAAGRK

Take `CC[C@H](C)[C@@H]1NC(=O)[C@H](C)NC(=O)[C@@H](Cc2ccc(O)cc2)NC(=O)CSC[C@@H](C(N)=O)NC(=O)[C@H](CC(N)=O)NC(=O)[C@H](CC(C)C)N(C)C(=O)[C@H](Cc2ccc(O)cc2)NC(=O)[C@H](CCCCN)NC(=O)[C@H](CC(N)=O)NC(=O)[C@H](Cc2ccc(O)cc2)NC(=O)[C@H](Cc2ccc(OC)cc2)N(C)C(=O)[C@H]([C@@H](C)CC)NC1=O`: on Nonstructural protein 3 [1], the Ki came out at 3.5 µM. The IC50 against Nonstructural protein 3 [2] is 7.1 µM; at Genome polyprotein [4], above 20 µM; at Genome polyprotein [5], above 20 µM; against Nonstructural protein 3 [7], 3.2 µM. For the same molecule, the inhibition entry in [3] is “inactive”. For the same molecule, the Kd on Nonstructural protein 3 [6] is 0.168 µM.

The molecule `CC(C)C[C@@H]1NC(=O)[C@H]([C@@H](C)O)NC(=O)[C@H](Cc2ccc(O)cc2)NC(=O)CSC[C@@H](C(N)=O)NC(=O)[C@H](Cc2ccccc2)NC(=O)[C@H](Cc2ccccc2)NC(=O)[C@H]([C@@H](C)O)NC(=O)CN(C)C(=O)[C@H](CC(N)=O)NC(=O)[C@H](Cc2cnc[nH]2)NC(=O)[C@H](Cc2ccccc2)NC(=O)[C@@H]2CCCN2C1=O` ({CH2CO}-YTLPFHN[Sar]TFFC-NH2; thioether N-12) showed a Ki on Nonstructural protein 3 [1] above 100 µM. For the same molecule, in data set [3], the inhibition result was “inactive”. In addition, the IC50 is above 20 µM against Genome polyprotein [4], above 20 µM at Genome polyprotein [5] and at least 50 µM on Nonstructural protein 3 [7]. For the same molecule, binding at Nonstructural protein 3 [6] was characterised by a dissociation constant (Kd) of 0.005 µM.

On to `COc1ccc(C[C@H]2C(=O)N[C@@H](Cc3ccccc3)C(=O)N[C@H](C(N)=O)CSCC(=O)N[C@@H](Cc3ccc(O)cc3)C(=O)N[C@@H]([C@@H](C)O)C(=O)N[C@@H](CC(N)=O)C(=O)N[C@@H](Cc3ccccc3)C(=O)N[C@@H](Cc3ccc(O)cc3)C(=O)N[C@@H](CC(C)C)C(=O)N[C@@H](Cc3ccc(O)cc3)C(=O)N3CCC[C@H]3C(=O)N[C@@H](Cc3ccc(O)cc3)C(=O)N2C)cc1` ({CH2CO}-YTNFYLYPY[NMeY](Me)FC-NH2; thioether N-12), for which the Selectivity Index in data set [8] and in [9] was above 10 each time. At Nonstructural protein 3 [1], the Ki is 2 µM. In addition, the IC50 on Nonstructural protein 3 [2] was 3.3 µM; against Genome polyprotein [4], above 20 µM; against Genome polyprotein [5], above 20 µM; at Nonstructural protein 3 [7], 2.2 µM. Also, the inhibition entry in data set [3] is “inactive”. The molecule further registered a Kd at Nonstructural protein 3 [6] of 0.008 µM.

As to `CC[C@H](C)[C@@H]1NC(=O)[C@H](CC(N)=O)NC(=O)[C@H](C(C)C)NC(=O)[C@H](CC(C)C)NC(=O)[C@H]([C@@H](C)O)NC(=O)[C@H](CC(N)=O)NC(=O)[C@H](Cc2ccc(OC)cc2)N(C)C(=O)[C@H]([C@@H](C)CC)NC(=O)[C@H](CCCCN)NC(=O)[C@H](Cc2c[nH]c3ccccc23)NC(=O)[C@H](Cc2ccc(O)cc2)NC(=O)CSC[C@@H](C(N)=O)NC1=O` ({CH2CO}-YWKI[NMeY](Me)NTLVNIC-NH2; thioether N-12), the inhibition result (at Trypsin (Homo sapiens); in data set [3]; in [10]) was “inactive” each time. For the same molecule, the Selectivity Index in [8] is 4; in [9], 9. Also, the affinity at Nonstructural protein 3 [1] corresponds to a Ki of 0.8 µM. In addition, the IC50 on Nonstructural protein 3 [2] was 1.32 µM; against Genome polyprotein [4] it was above 10 µM; against Genome polyprotein [5], above 10 µM; against Nonstructural protein 3 [7] it was 1.5 µM. Also, in the data set on Huh-7, the Activity entry is on record as “Non-Toxic”. In addition, binding on Nonstructural protein 3 [6] was put at a Kd of 0.02 µM.

As for `COc1ccc(C[C@H]2C(=O)N[C@@H](CCCCN)C(=O)N(C)[C@@H](Cc3ccccc3)C(=O)N[C@@H](CCCCN)C(=O)N(C)[C@@H](CO)C(=O)N(C)[C@@H](Cc3ccc(OC)cc3)C(=O)N[C@@H](CCCCN)C(=O)N(C)[C@@H](Cc3ccc(OC)cc3)C(=O)N(C)[C@@H](Cc3ccc(OC)cc3)C(=O)N[C@@H](CCCCN)C(=O)N[C@H](C(N)=O)CSCC(=O)N[C@@H](Cc3ccc(O)cc3)C(=O)N2C)cc1` ({CH2CO}-Y[NMeY](Me)K[NMeF]K[NMeS][NMeY](Me)K[NMeY](Me)[NMeY](Me)KC-NH2; thioether N-12), the inhibition entry (on Trypsin (Homo sapiens); in data set [3]; in [10]) was “inactive” throughout. Besides, the inhibition result in data set [11] is “Active”. The Selectivity Index in data set [8] and in data set [9] was above 10 in each case. For the same molecule, affinity on Nonstructural protein 3 [1] was put at a Ki of 0.44 µM. Also, the IC50 came out at 0.62 µM on Nonstructural protein 3 [2], 1.7 µM against Genome polyprotein [4], 3.9 µM against Genome polyprotein [5] and 0.25 µM on Nonstructural protein 3 [7]. Further, in the data set with Huh-7, the Activity entry is “Non-Toxic”. Moreover, binding at Nonstructural protein 3 [6] was characterised by a dissociation constant (Kd) of 0.009 µM.

Turning to `CC[C@H](C)[C@@H]1NC(=O)CN(C)C(=O)[C@H](Cc2ccc(O)cc2)NC(=O)CSC[C@@H](C(N)=O)NC(=O)[C@@H]2CCCN2C(=O)[C@H]([C@@H](C)CC)NC(=O)[C@H](Cc2ccc(OC)cc2)N(C)C(=O)[C@H](Cc2ccc(OC)cc2)N(C)C(=O)[C@H](CC(N)=O)NC(=O)[C@H](Cc2ccc(O)cc2)NC(=O)[C@H](CCCCN)NC(=O)[C@H](C)NC1=O` ({CH2CO}-Y[Sar]IAKYN[NMeY](Me)[NMeY](Me)IPC-NH2; thioether N-12), at Nonstructural protein 3 [1], affinity was put at a Ki of 20.4 µM. For the same molecule, the IC50 on Nonstructural protein 3 [2] was 16.5 µM; against Genome polyprotein [4] it was at least 20 µM; against Genome polyprotein [5], at least 20 µM; against Nonstructural protein 3 [7], 4.6 µM. Further, in data set [3], the inhibition entry was “inactive”. The molecule further returned a dissociation constant (Kd) at Nonstructural protein 3 [6] of 0.009 µM.
